From ChEMBL document CHEMBL3286366, “Identification of malic enzyme mutants depending on 1,2,3-triazole moiety-containing nicotinamide adenine dinucleotide analogs” (Bioorg Med Chem Lett, 2014)

Assays:
Escherichia coli K-12 [1] = assay: Activity of purified recombinant Escherichia coli K-12 malic enzyme L310K/Q401R mutant at 0.2 mM by UV-vis spectrophotometry in presence of L-malate MnCl2
In short: (§1)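 Screening of malic enzyme mutants with 1,2,3-triazole-containing NAD analogs as cofactor. Each analog was present at 0.2 mM, and the read-out was specific activity.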

Escherichia coli K-12 [2] = assay: Activity of purified recombinant Escherichia coli K-12 malic enzyme L310K/L404S mutant at 0.2 mM by UV-vis spectrophotometry in presence of L-malate MnCl2; in short: as §1
Escherichia coli K-12 [3] = assay: Activity of purified recombinant Escherichia coli K-12 malic enzyme L310R/Q401N mutant at 0.2 mM by UV-vis spectrophotometry in presence of L-malate MnCl2; in short: as §1
Escherichia coli K-12 [4] = assay: Activity of purified recombinant Escherichia coli K-12 malic enzyme L310R/L404C mutant at 0.2 mM by UV-vis spectrophotometry in presence of L-malate MnCl2; in short: as §1
Escherichia coli K-12 [5] = assay: Activity of purified recombinant Escherichia coli K-12 malic enzyme L310R/Q401V mutant at 0.2 mM by UV-vis spectrophotometry in presence of L-malate MnCl2; in short: as §1
Escherichia coli K-12 [6] = assay: Ratio of Kcat to Km for purified recombinant Escherichia coli K-12 malic enzyme L310K/L404S mutant at 0.2 mM by Lineweaver-Burk plot method in presence of L-malate MnCl2
Escherichia coli K-12 [7] = assay: Activity of purified recombinant Escherichia coli K-12 malic enzyme L310R/L404N mutant at 0.2 mM by UV-vis spectrophotometry in presence of L-malate MnCl2; in short: as §1
Escherichia coli K-12 [8] = assay: Activity of purified recombinant Escherichia coli K-12 malic enzyme L310K/L404S mutant at 0.2 mM by Lineweaver-Burk plot method in presence of L-malate MnCl2
Escherichia coli K-12 [9] = assay: Activity of purified recombinant Escherichia coli K-12 malic enzyme L310R/Q401I mutant at 0.2 mM by UV-vis spectrophotometry in presence of L-malate MnCl2; in short: as §1
Escherichia coli K-12 [10] = assay: Activity of purified recombinant Escherichia coli K-12 malic enzyme L310R/Q401S mutant at 0.2 mM by UV-vis spectrophotometry in presence of L-malate MnCl2; in short: as §1
[11] = compound: NC(=O)c1ccc[n+]([C@@H]2O[C@H](COP(=O)([O-])OP(=O)(O)OC[C@@H]3O[C@H](n4cc(-c5cccc6ccccc56)nn4)[C@@H](O)[C@H]3O)[C@@H](O)[C@H]2O)c1; assay: (§2) Activity of purified recombinant Escherichia coli K-12 malic enzyme at 0.2 mM by Lineweaver-Burk plot method in presence of L-malate MnCl2
[12] = compound: Cc1ccccc1-c1cn([C@H]2O[C@@H](COP(=O)(O)OP(=O)([O-])OC[C@H]3O[C@@H]([n+]4cccc(C(N)=O)c4)[C@H](O)[C@@H]3O)[C@H](O)[C@@H]2O)nn1; assay: as §2
[13] = compound: NC(=O)c1ccc[n+]([C@@H]2O[C@H](COP(=O)([O-])OP(=O)(O)OC[C@@H]3O[C@H](n4cnc5c(N)ncnc54)[C@@H](O)[C@H]3O)[C@@H](O)[C@H]2O)c1; assay: as §2
[14] = compound: NC(=O)c1ccc[n+]([C@@H]2O[C@H](COP(=O)([O-])OP(=O)(O)OC[C@@H]3O[C@H](n4cc(-c5ccccc5)nn4)[C@@H](O)[C@H]3O)[C@@H](O)[C@H]2O)c1; assay: as §2
[15] = compound: NC(=O)c1ccc[n+]([C@@H]2O[C@H](COP(=O)([O-])OP(=O)(O)OC[C@@H]3O[C@H](n4cc(-c5cccc6ccccc56)nn4)[C@@H](O)[C@H]3O)[C@@H](O)[C@H]2O)c1; assay: (§3) Ratio of Kcat to Km for purified recombinant Escherichia coli K-12 malic enzyme at 0.2 mM by Lineweaver-Burk plot method in presence of L-malate MnCl2
[16] = compound: Cc1ccccc1-c1cn([C@H]2O[C@@H](COP(=O)(O)OP(=O)([O-])OC[C@H]3O[C@@H]([n+]4cccc(C(N)=O)c4)[C@H](O)[C@@H]3O)[C@H](O)[C@@H]2O)nn1; assay: as §3
[17] = compound: NC(=O)c1ccc[n+]([C@@H]2O[C@H](COP(=O)([O-])OP(=O)(O)OC[C@@H]3O[C@H](n4cnc5c(N)ncnc54)[C@@H](O)[C@H]3O)[C@@H](O)[C@H]2O)c1; assay: as §3
[18] = compound: NC(=O)c1ccc[n+]([C@@H]2O[C@H](COP(=O)([O-])OP(=O)(O)OC[C@@H]3O[C@H](n4cc(-c5ccccc5)nn4)[C@@H](O)[C@H]3O)[C@@H](O)[C@H]2O)c1; assay: as §3

NC(=O)c1ccc[n+]([C@@H]2O[C@H](COP(=O)([O-])OP(=O)(O)OC[C@@H]3O[C@H](n4cc(C(=O)O)nn4)[C@@H](O)[C@H]3O)[C@@H](O)[C@H]2O)c1
Activity (Escherichia coli K-12 [1]): 2.1 U/mg
Activity (Escherichia coli K-12 [2]): 0.17 U/mg

NC(=O)c1ccc[n+]([C@@H]2O[C@H](COP(=O)([O-])OP(=O)(O)OC[C@@H]3O[C@H](n4cc(-c5cccc6ccccc56)nn4)[C@@H](O)[C@H]3O)[C@@H](O)[C@H]2O)c1
Activity (Escherichia coli K-12 [3]): 0.32 U/mg
Activity (Escherichia coli K-12 [4]): 0.36 U/mg
Activity (Escherichia coli K-12 [5]): 0.53 U/mg
kcat/Km (Escherichia coli K-12 [6]): 68600 M⁻¹ s⁻¹
Activity (Escherichia coli K-12 [1]): 2.3 U/mg
Activity (Escherichia coli K-12 [7]): 0.47 U/mg
Activity (Escherichia coli K-12 [2]): 10.5 U/mg
Km (Escherichia coli K-12 [8]): 1000 µM
kcat (Escherichia coli K-12 [8]): 68.6 s⁻¹

COc1ccc(-c2cn([C@H]3O[C@@H](COP(=O)(O)OP(=O)([O-])OC[C@H]4O[C@@H]([n+]5cccc(C(N)=O)c5)[C@H](O)[C@@H]4O)[C@H](O)[C@@H]3O)nn2)cc1
Activity (Escherichia coli K-12 [3]): 0.43 U/mg
Activity (Escherichia coli K-12 [4]): 0.51 U/mg
Activity (Escherichia coli K-12 [9]): 0.98 U/mg
Activity (Escherichia coli K-12 [1]): 4.3 U/mg
Activity (Escherichia coli K-12 [7]): 0.51 U/mg
Activity (Escherichia coli K-12 [2]): 1.6 U/mg
Activity (Escherichia coli K-12 [10]): 0.43 U/mg

Cc1ccccc1-c1cn([C@H]2O[C@@H](COP(=O)(O)OP(=O)([O-])OC[C@H]3O[C@@H]([n+]4cccc(C(N)=O)c4)[C@H](O)[C@@H]3O)[C@H](O)[C@@H]2O)nn1
kcat/Km (Escherichia coli K-12 [6]): 78800 M⁻¹ s⁻¹
Km (Escherichia coli K-12 [8]): 1100 µM
kcat (Escherichia coli K-12 [8]): 86.7 s⁻¹

NC(=O)c1ccc[n+]([C@@H]2O[C@H](COP(=O)([O-])OP(=O)(O)OC[C@@H]3O[C@H](n4cnc5c(N)ncnc54)[C@@H](O)[C@H]3O)[C@@H](O)[C@H]2O)c1
kcat/Km (Escherichia coli K-12 [6]): 8200 M⁻¹ s⁻¹
Km (Escherichia coli K-12 [8]): 4100 µM
kcat (Escherichia coli K-12 [8]): 33.7 s⁻¹

NC(=O)c1ccc[n+]([C@@H]2O[C@H](COP(=O)([O-])OP(=O)(O)OC[C@@H]3O[C@H](n4cc(-c5ccccc5)nn4)[C@@H](O)[C@H]3O)[C@@H](O)[C@H]2O)c1
kcat/Km (Escherichia coli K-12 [6]): 6700 M⁻¹ s⁻¹
Km (Escherichia coli K-12 [8]): 2500 µM
kcat (Escherichia coli K-12 [8]): 16.4 s⁻¹

B1: NAD-dependent malic enzyme (Escherichia coli (strain K12)), P26616 (protein)
chain: MEPKTKKQRSLYIPYAGPVLLEFPLLNKGSAFSMEERRNFNLLGLLPEVVETIEEQAERAWIQYQGFKTEIDKHIYLRNIQDTNETLFYRLVNNHLDEMMPVIYTPTVGAACERFSEIYRRSRGVFISYQNRHNMDDILQNVPNHNIKVIVVTDGERILGLGDQGIGGMGIPIGKLSLYTACGGISPAYTLPVVLDVGTNNQQLLNDPLYMGWRNPRITDDEYYEFVDEFIQAVKQRWPDVLLQFEDFAQKNAMPLLNRYRNEICSFNDDIQGTAAVTVGTLIAASRAAGGQLSEKKIVFLGAGSAGCGIAEMIISQTQREGLSEEAARQKVFMVDRFGLLTDKMPNLLPFQTKLVQKRENLSDWDTDSDVLSLLDVVRNVKPDILIGVSGQTGLFTEEIIREMHKHCPRPIVMPLSNPTSRVEATPQDIIAWTEGNALVATGSPFNPVVWKDKIYPIAQCNNAFIFPGIGLGVIASGASRITDEMLMSASETLAQYSPLVLNGEGMVLPELKDIQKVSRAIAFAVGKMAQQQGVAVKTSAEALQQAIDDNFWQAEYRDYRRTSI
Km [11]: 1800 µM
kcat [11]: 4.6 s⁻¹
Km [12]: 1600 µM
kcat [12]: 10 s⁻¹
Km [13]: 280 µM
kcat [13]: 103 s⁻¹
Km [14]: 2900 µM
kcat [14]: 7.5 s⁻¹
kcat/Km [15]: 2600 M⁻¹ s⁻¹
kcat/Km [16]: 6300 M⁻¹ s⁻¹
kcat/Km [17]: 369000 M⁻¹ s⁻¹
kcat/Km [18]: 2600 M⁻¹ s⁻¹
